Common to all, as to format: functional
Test [1] has as its system Mus musculus. In words: Trypanocidal Activity at I.C.E. value 0.34 when administered subcutaneously. The method, boiled down:
(§1)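 Blood-stage T. rhodesiense infection came from a standard inoculum lethal to all untreated mice. Drug was given by subcutaneous injection to groups of five mice. Survival beyond 30 days counted as cure. […] Sub-curative doses scored 0, and data were normalized at each dose.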

Test [2] relates to Mus musculus. As to the kind of experiment: Trypanocidal Activity at I.C.E. value >0.3 when administered perorally.
Test [3] concerns Mus musculus. As to the kind of experiment: Trypanocidal Activity at I.C.E. value 0.30 when administered perorally.
The subject of test [4] is Mus musculus. As to the kind of experiment: Trypanocidal Activity at I.C.E. value 0.85 when administered subcutaneously. The method, boiled down:
(§2)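 Mice, in groups of five per dose, were given a standard inoculum of blood-stage T. rhodesiense that is lethal to all untreated controls, then dosed subcutaneously. Usually 11 dose levels were used (2^n × 0.42 mg/kg).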

Test [5] concerns Mus musculus. As to the kind of experiment: Trypanocidal Activity at I.C.E. value 0.55 when administered perorally.
Test [6] concerns Trypanosoma brucei rhodesiense. As to the kind of experiment: In Vitro measurement of inhibition of thymidine uptake in cell culture of Trypanosoma rhodesiense. Conditions: read-out: ID50 (the source's name). The method, boiled down:
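Parasites harvested from infected rats and incubated 3 h across a drug concentration series, usually 0.1–100 µg/mL. Incorporation of radiolabeled thymidine measured. ID50 is the concentration (µg/mL) producing 50% inhibition.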

The subject of test [7] is Trypanosoma brucei rhodesiense. In words: In Vitro measurement of inhibition of leucine uptake in cell culture of Trypanosoma rhodesiense. Conditions: read-out: ID50 (the source's name). The method, boiled down: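 Trypanosomes harvested from infected rats, cultured 3 h with several concentrations of drug, usually 0.1–100 µg/mL. Radiolabeled L-leucine uptake measured. ID50 is the concentration in µg/mL giving 50% inhibition of incorporation.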

The subject of test [8] is Mus musculus. In words: Trypanocidal Activity at I.C.E. value 0.87 when administered subcutaneously. The method, boiled down: as §2
Test [9] concerns Mus musculus. As to the kind of experiment: Trypanocidal Activity at I.C.E. value 0.89 when administered subcutaneously. The method, boiled down: as §2
For test [10], the system named is Mus musculus. As to the kind of experiment: Trypanocidal Activity at I.C.E. value 0.59 when administered perorally.
Test [11] deals with Mus musculus. As to the kind of experiment: Trypanocidal Activity at I.C.E. value 0.32 when administered subcutaneously. The method, boiled down:
as §1

Test [12] has as its system Mus musculus. In words: Trypanocidal Activity at I.C.E. value 0.43 when administered perorally.

Regarding `Br.CC/N=C(\NCC)N/N=C/C=C/c1ccc(-c2cn3ccccc3[n+]2C)cc1.[Br-]`, the CD50 in the test with Mus musculus [1] stood at 13 mg/kg; in the test with Mus musculus [2], 53 mg/kg.
In the case of `Cc1ccc(S(=O)(=O)O)cc1.Cc1ccc(S(=O)(=O)[O-])cc1.Cc1cccc2n1cc(/C=C/c1ccc(/C=N/NC(=N)N)cc1)[n+]2C`, the CD50 in the test with Mus musculus [3] was found to be 53 mg/kg; in the test with Mus musculus [4], 0.4 mg/kg.
`COc1ccc2n(c1)cc(-c1ccc(/C=N/NC(=N)N)cc1)[n+]2C.Cc1ccc(S(=O)(=O)O)cc1.Cc1ccc(S(=O)(=O)[O-])cc1`: the CD50 in the test with Mus musculus [5] is 6.6 mg/kg; with Mus musculus [8], 0.4 mg/kg. For the same compound, the IC50 in test [6] is 5.9 µg/mL; in test [7], 4.3 µg/mL.
For `C[n+]1c(/C=C/c2ccc(/C=N/NC(=N)N)cc2)cn2ccccc21.Cc1ccc(S(=O)(=O)O)cc1.Cc1ccc(S(=O)(=O)[O-])cc1`, the IC50 amounted to 2.7 µg/mL in test [6] and 9.3 µg/mL in test [7]. For the same compound, the CD50 in the test with Mus musculus [9] was determined as 0.1 mg/kg.
Regarding `C[n+]1c(-c2ccc(/C=N/NC(=N)NO)cc2)cn2ccccc21.Cc1ccc(S(=O)(=O)O)cc1.Cc1ccc(S(=O)(=O)[O-])cc1`, the results for the CD50 in the test with Mus musculus [10] and with Mus musculus [4] were 6.6 mg/kg and 0.8 mg/kg, respectively.
With `Br.C[n+]1c(-c2ccc(/C=N/NC(=N)N)cc2)c(Br)n2ccccc21.[Br-]`, the CD50 in the test with Mus musculus [11] was determined as 1.6 mg/kg; in the test on Mus musculus [12], 26 mg/kg.
